Here are results for 23 compounds from ChEMBL document CHEMBL1141865, “Discovery of 4-heteroarylbicyclo[2.2.2]octyltriazoles as potent and selective inhibitors of 11beta-HSD1: novel therapeutic agents for the treatment of metabolic syndrome” (Bioorg Med Chem Lett, 2005).

Series [1] deals with 11-beta-hydroxysteroid dehydrogenase 1 (Mus musculus, UniProt P50172). Put plainly: Inhibitory activity against mouse 11beta-HSD1.
The target in series [2] is T1, 11-beta-hydroxysteroid dehydrogenase type 2 (Mus musculus, UniProt P51661).
T1 sequence (P51661 whole entry): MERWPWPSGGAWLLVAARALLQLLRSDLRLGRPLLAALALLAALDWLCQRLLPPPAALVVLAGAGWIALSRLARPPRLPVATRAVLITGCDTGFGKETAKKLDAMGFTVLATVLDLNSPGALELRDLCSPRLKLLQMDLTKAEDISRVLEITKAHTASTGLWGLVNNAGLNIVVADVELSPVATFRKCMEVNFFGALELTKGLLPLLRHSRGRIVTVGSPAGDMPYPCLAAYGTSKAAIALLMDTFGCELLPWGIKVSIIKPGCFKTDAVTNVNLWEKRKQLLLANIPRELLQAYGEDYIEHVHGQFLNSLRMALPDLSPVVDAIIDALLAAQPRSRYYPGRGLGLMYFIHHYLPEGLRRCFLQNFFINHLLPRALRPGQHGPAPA
Description: Inhibitory activity against mouse 11beta-HSD2.

In series [3] the target is T2, 11-beta-hydroxysteroid dehydrogenase type 2 (Homo sapiens, UniProt P80365).
T2 sequence (P80365 whole entry): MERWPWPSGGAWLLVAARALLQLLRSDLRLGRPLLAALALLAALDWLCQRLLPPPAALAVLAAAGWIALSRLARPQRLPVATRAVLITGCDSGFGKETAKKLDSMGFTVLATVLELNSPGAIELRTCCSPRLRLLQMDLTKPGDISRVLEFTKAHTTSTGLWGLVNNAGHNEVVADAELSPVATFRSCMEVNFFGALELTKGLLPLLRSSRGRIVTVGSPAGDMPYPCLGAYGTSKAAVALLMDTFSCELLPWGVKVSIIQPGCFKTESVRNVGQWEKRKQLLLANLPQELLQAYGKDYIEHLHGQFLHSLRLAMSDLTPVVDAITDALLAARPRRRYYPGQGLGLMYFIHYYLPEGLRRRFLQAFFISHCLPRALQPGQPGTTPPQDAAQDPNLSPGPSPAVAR
Description: Inhibitory activity against human 11beta-HSD2.

In series [4] the target is T3, 11-beta-hydroxysteroid dehydrogenase 1 (Homo sapiens, UniProt P28845). Description: Inhibitory activity against human 11beta-HSD1.
Target sequence in this assay (P28845 whole entry): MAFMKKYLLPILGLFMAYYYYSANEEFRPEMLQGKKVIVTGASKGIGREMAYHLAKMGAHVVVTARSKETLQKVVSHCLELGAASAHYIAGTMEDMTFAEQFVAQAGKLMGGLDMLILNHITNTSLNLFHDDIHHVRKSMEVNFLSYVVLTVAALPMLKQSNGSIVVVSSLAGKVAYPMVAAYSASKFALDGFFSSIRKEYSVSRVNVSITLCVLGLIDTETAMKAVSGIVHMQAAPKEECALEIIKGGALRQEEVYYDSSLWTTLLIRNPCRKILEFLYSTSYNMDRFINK
The target of series [5] is T4, 11-beta-hydroxysteroid dehydrogenase type 2 (Homo sapiens) (UniProt P80365).
T4 sequence (whole entry): T2 sequence (P80365 whole entry)
Description: Inhibitory activity against human 11beta-HSD2 at 4 uM.

The species named for series [6] is Mus musculus. Put plainly: AUC in mouse. In kind it is ADME, organism-based, Plasma. The following applies: in vivo.
The species named for a further series is Canis familiaris. Put plainly: AUC in dog. To be noted: in vivo. In kind it is ADME, organism-based, Canis lupus familiaris, Plasma.
The nature of series [7]: Plasma clearance in rat. In kind it is ADME, organism-based.
Series [8] can be described thus: Half life in mouse. The format is ADME, organism-based. To be noted: in vivo.
Series [9] is described as follows: Oral bioavailability in rat. The format is ADME, organism-based. To be noted: in vivo.
A short description of series [10]: Oral bioavailability in dog. In kind it is ADME, organism-based, Canis lupus familiaris. To be noted: in vivo.
Series [11] in a line: Half life in dog. In kind it is ADME, organism-based, Canis lupus familiaris. The following applies: in vivo.
Series [12] in a line: plasma clearance in dog. The format is ADME, organism-based, Canis lupus familiaris.
Series [13] can be described thus: Half life in rat. The format is ADME, organism-based. To be noted: in vivo.
A further series is filed under the species Rattus norvegicus. Description: AUC in rat. The format is ADME, organism-based, Plasma. The following applies: in vivo.
The nature of series [14]: Oral bioavailability in mouse. The following applies: in vivo. The format is ADME, organism-based.
Series [15] can be described thus: (§1) Plasma clearance in mouse. The format is ADME, organism-based. To be noted: plasma.
For series [16], the target named is T3, 11-beta-hydroxysteroid dehydrogenase 1. Description: In vivo inhibition of 11beta-HSD1 at 1 h (10 mg/kg, po) assessed by extent of cortisone to cortisol conversion. In kind it is functional, organism-based. The method, boiled down: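 Oral dosing at 10 mg/kg, followed by exogenous [3H]cortisone as the 11β-HSD1 substrate. In vivo enzyme activity is read out as the extent of conversion to [3H]cortisol, reported as % inhibition.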
Target sequence in this assay (P28845 whole entry, looked up): as the sequence (P28845 whole entry) above

The species entered for series [17] is Mus musculus. The description is as §1. The format is ADME, organism-based. To be noted: in vivo.

Structures are written as SMILES.

Chain of 11-beta-hydroxysteroid dehydrogenase 1 (Mus musculus, UniProt P50172) (P50172 whole entry): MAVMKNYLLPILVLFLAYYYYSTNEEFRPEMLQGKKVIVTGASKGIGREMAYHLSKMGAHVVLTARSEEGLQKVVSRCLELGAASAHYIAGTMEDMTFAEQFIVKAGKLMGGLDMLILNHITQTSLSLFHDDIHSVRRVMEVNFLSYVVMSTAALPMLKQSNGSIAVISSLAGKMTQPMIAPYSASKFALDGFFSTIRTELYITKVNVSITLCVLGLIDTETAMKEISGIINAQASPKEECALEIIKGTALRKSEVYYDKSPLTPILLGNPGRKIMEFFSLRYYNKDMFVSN

Consider `Cc1noc(C23CCC(c4nnc5n4CCCCCC5)(CC2)CC3)n1`, for which the IC50 (usually the concentration that inhibits the measured activity by half) in series [1] is 136 nM; in [2], above 4000 nM; in series [3], above 4000 nM; in [4], 289 nM.
For the compound `Cn1c(-c2ccccc2C(F)(F)F)nnc1C12CCC(c3nc(-c4ccc(S(=O)(=O)C(F)(F)F)cc4)no3)(CC1)CC2`, the IC50 in [1] is below 0.98 nM.
Same read-out and setting: next, `Cn1c(-c2ccccc2C(F)(F)F)nnc1C12CCC(c3nc(-c4ccc(=O)n(C)c4)no3)(CC1)CC2`: 22 nM; `COc1ccc(-c2nnc(C34CCC(c5nc(-c6ccc(F)cc6)no5)(CC3)CC4)n2C)c(Cl)c1`: 12 nM; `Cn1c(-c2ccccc2C(F)(F)F)nnc1C12CCC(c3nc(-c4ccc(C(O)C(F)(F)F)cc4)no3)(CC1)CC2` (stereo not given): below 1 nM.
As to `Cn1c(-c2ccccc2C(F)(F)F)nnc1C12CCC(c3noc(-c4ccc(F)cc4)n3)(CC1)CC2`, in series [1], the IC50 was below 1 nM.
Consider `C1CCCn2c(nnc2C23CCC(c4nc(CC5CC5)no4)(CC2)CC3)CC1`, for which the IC50 was below 3.9 nM in [1], above 4000 nM in series [2] and 170 nM in series [4]. Further, in series [5], the inhibition (in general, the share of the control response that was lost under treatment) stood at 61%.
In turn, `Cn1c(-c2ccccc2C(F)(F)F)nnc1C12CCC(c3nc(-c4cccc(S(C)(=O)=O)c4)no3)(CC1)CC2` showed an IC50 in [1] of 9.5 nM.
On the same count and under the same terms, next, `Cn1c(-c2ccccc2C(F)(F)F)nnc1C12CCC(c3nc(-c4ccc(F)cc4)c[nH]3)(CC1)CC2`: 2.4 nM.
Regarding `Cn1c(-c2ccccc2C(F)(F)F)nnc1C12CCC(c3nc(-c4ccc(F)cc4)no3)(CC1)CC2`, the figures for the AUC in the series listed under Mus musculus [6], in the series listed under Canis familiaris and in the series listed under Rattus norvegicus were 5.7 uMh, 9.55 uMh and 6.2 uMh, respectively. In series [1], this compound returned an IC50 of 1.9 nM. Besides, the clearance (as a rule, the volume of plasma or blood freed of the substance per unit of time) turned out to be 5.39 mL/min/kg in series [7], 3.51 mL/min/kg in series [12] and 5.88 mL/min/kg in series [15]. For the same compound, the values for the half-life in [8], in series [11] and in [13] were 17.7 h, 9.87 h and 5.1 h, respectively. In addition, the bioavailability (commonly the share of a dose that reaches the circulation, judged against a reference dose that is usually intravenous) was 83% in [9], 100% in [10] and 58% in series [14].
Consider `Cn1c(-c2ccccc2OC(F)F)nnc1C12CCC(c3nc(-c4ccc(F)cc4)no3)(CC1)CC2`, for which inhibition in series [1] was half-maximal at 5.2 nM (IC50).
`COc1ccc(-c2noc(C34CCC(c5nnc(-c6ccccc6C(F)(F)F)n5C)(CC3)CC4)n2)cn1` registered an IC50 in [1] of 4.5 nM. The IC50 values of the last two compounds are within 1.5-fold of each other.
The same measure, in the same setting: the value for `Cn1c(-c2ccccc2C(F)(F)F)nnc1C12CCC(c3nc(-c4ccc(S(C)(=O)=O)cc4)no3)(CC1)CC2` was 1.8 nM.
Regarding `CCCCCC12CCC(c3nnc4n3CCCCCC4)(CC1)CC2`, the IC50 in series [1] was 3 nM; in series [2], 2100 nM; in series [3], 183 nM; in series [4] it was 5 nM. In series [16], this compound had an inhibition of 74%. This compound also showed a bioavailability in series [14] of 6%. Also, the CL in the series filed under Mus musculus [17] amounted to 14.1 mL/min/kg.
Turning to `COc1cc(O)ccc1-c1nnc(C23CCC(c4nc(-c5ccc(F)cc5)no4)(CC2)CC3)n1C`, in series [1], the IC50 turned out to be 2.3 nM.
Still for that read-out and setting: next, `Cn1c(-c2ccccc2Cl)nnc1C12CCC(c3nc(-c4ccc(F)cc4)no3)(CC1)CC2`: 3.2 nM; `Cn1c(-c2ccccc2S(C)(=O)=O)nnc1C12CCC(c3nc(-c4ccc(F)cc4)no3)(CC1)CC2`: 29 nM.
Still for that read-out and setting: next, `Cn1c(-c2ccccc2C(F)(F)F)nnc1C12CCC(c3nc(-c4ccc(Cl)cc4)no3)(CC1)CC2`: 2 nM.
Take `CCCCCC12CCC(c3nnc(-c4ccccc4C(F)(F)F)n3C)(CC1)CC2`: the IC50 in series [1] came to 3 nM; in series [4] it was 2 nM. In addition, the inhibition in series [16] is 99%. Moreover, the bioavailability in series [14] worked out at 21%. Moreover, the clearance in series [15] is 273 mL/min/kg.
As to `COC(=O)C12CCC(c3nnc4n3CCCCCC4)(CC1)CC2`, the IC50 was 68 nM in series [1], above 4000 nM in series [2], above 4000 nM in [3] and 110 nM in series [4].
As to `Clc1ccc(-c2noc(C34CCC(c5nnc6n5CCCCCC6)(CC3)CC4)n2)cc1`, the IC50 in [1] came to 17 nM; in series [2], 4000 nM.
In series [1], `Cn1c(-c2ccccc2C(F)(F)F)nnc1C12CCC(c3n[nH]c(-c4ccc(F)cc4)n3)(CC1)CC2` had an IC50 of 1.6 nM.
Still for that read-out and setting: the value for `Cn1c(-c2ccccc2C(F)(F)F)nnc1C12CCC(c3nnc(-c4ccc(F)cc4)o3)(CC1)CC2` was 5 nM.
